Assay results from ChEMBL document CHEMBL2375276, “Antibacterial oxazolidinone analogues having a N-hydroxyacetyl-substituted seven-membered [1,2,5]triazepane or [1,2,5]oxadiazepane C-ring unit” (Eur J Med Chem, 2013).
Converted amounts (≈) assume the structure as drawn.

Key:
Staphylococcus aureus [1] = assay: Antibacterial activity against Staphylococcus aureus SR20549 clinical isolate assessed as growth inhibition by CLSI broth microdilution method; format: functional
In short: (§1)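 MIC by CLSI broth microdilution in cation-adjusted Mueller-Hinton broth; S. pneumoniae medium supplemented with 5% lysed horse blood.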

Haemophilus influenzae = assay: Antibacterial activity against Haemophilus influenzae SR27914 clinical isolate assessed as growth inhibition by CLSI broth microdilution method; format: functional
In short: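 MIC by CLSI broth microdilution using Haemophilus test medium.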

MAO-B = target: T1, MAO-B (Rattus norvegicus, UniProt P19643); assay: Inhibition of MAO-B in rat forebrain using [14C]PEA as substrate at 30 uM incubated for 20 mins prior to substrate addition measured after 10 mins by liquid scintillation counting analysis relative to control; format: tissue-based; conditions: probe [14C]PEA
T1 sequence (P19643 whole entry): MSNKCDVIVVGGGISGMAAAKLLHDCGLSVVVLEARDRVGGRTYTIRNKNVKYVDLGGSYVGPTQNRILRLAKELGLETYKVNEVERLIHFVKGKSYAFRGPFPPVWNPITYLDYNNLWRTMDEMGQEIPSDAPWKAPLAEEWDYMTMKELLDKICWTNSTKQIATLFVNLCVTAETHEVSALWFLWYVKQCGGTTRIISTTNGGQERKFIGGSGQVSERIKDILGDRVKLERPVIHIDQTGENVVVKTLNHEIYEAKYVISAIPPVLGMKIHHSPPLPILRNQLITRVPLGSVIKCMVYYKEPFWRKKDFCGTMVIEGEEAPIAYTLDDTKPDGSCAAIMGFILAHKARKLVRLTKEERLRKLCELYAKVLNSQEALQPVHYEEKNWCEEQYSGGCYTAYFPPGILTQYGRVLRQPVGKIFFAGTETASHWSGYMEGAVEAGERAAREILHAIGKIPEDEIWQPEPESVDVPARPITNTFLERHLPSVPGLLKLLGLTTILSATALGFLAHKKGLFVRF

Cytochrome P450 2D6 = Cytochrome P450 2D6 (Homo sapiens, UniProt P10635); assay: Inhibition of human CYP2D6 assessed as dextromethorphan O-demethylation after 20 mins by LC/MS/MS analysis; format: ADME
Sequence of Cytochrome P450 2D6 (P10635 whole entry): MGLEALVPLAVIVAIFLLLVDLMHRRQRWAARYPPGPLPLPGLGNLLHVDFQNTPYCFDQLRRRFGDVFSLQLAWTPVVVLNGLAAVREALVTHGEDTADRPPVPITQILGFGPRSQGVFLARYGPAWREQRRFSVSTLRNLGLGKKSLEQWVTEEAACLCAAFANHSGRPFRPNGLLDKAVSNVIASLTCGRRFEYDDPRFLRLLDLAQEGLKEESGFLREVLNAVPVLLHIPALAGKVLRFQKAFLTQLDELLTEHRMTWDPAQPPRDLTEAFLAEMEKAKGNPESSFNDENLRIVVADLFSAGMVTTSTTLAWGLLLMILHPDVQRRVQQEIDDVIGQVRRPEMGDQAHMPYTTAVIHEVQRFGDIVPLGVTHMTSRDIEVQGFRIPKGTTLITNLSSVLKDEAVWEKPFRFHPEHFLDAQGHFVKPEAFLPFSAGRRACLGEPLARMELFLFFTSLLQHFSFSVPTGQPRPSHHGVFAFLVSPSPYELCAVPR
In short: (§2)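 Human liver microsomes (0.2 mg protein/mL) with 1 mM NADPH in 50 mM HEPES pH 7.4, 10 mM MgCl2, 0.1 mM EDTA. After centrifugation, supernatant metabolite measured by LC/MS/MS. Standard curve from authentic metabolite cocktail added to unincubated reaction mix.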

Cytochrome P450 1A2 = target: T2, Cytochrome P450 1A2 (Homo sapiens, UniProt P05177); assay: Inhibition of human CYP1A2 assessed as ethoxyresorufin O-deethylation after 20 mins by fluorescence plate reader analysis; format: ADME
T2 sequence (P05177 whole entry): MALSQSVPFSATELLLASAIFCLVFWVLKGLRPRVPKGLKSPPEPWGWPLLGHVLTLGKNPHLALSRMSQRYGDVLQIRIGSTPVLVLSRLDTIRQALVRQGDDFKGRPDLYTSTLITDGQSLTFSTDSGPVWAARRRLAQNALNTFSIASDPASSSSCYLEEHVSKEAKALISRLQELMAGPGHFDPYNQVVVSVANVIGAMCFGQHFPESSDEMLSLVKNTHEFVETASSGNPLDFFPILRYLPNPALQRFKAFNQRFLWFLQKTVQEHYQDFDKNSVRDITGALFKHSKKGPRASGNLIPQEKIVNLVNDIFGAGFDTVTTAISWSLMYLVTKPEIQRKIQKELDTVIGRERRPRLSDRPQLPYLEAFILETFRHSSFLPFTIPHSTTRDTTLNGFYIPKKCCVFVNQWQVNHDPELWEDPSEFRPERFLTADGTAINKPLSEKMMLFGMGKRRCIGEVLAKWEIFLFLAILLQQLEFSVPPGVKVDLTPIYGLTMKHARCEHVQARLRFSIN
In short: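 Human liver microsomes (0.2 mg protein/mL) with 1 mM NADPH in 50 mM HEPES pH 7.4, 10 mM MgCl2, 0.1 mM EDTA. After centrifugation, supernatant read on a fluorescence plate reader. Standard curve from authentic metabolite added to unincubated reaction mix.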

Enterococcus faecalis = assay: Antibacterial activity against Enterococcus faecalis SR1004 clinical isolate assessed as growth inhibition by CLSI broth microdilution method; format: functional; in short: as §1
Cytochrome P450 2C9 = Cytochrome P450 2C9 (Homo sapiens, UniProt P11712); assay: Inhibition of human CYP2C9 assessed as tolbutamide hydroxylation after 20 mins by LC/MS/MS analysis; format: ADME; in short: as §2
Sequence of Cytochrome P450 2C9 (P11712 whole entry): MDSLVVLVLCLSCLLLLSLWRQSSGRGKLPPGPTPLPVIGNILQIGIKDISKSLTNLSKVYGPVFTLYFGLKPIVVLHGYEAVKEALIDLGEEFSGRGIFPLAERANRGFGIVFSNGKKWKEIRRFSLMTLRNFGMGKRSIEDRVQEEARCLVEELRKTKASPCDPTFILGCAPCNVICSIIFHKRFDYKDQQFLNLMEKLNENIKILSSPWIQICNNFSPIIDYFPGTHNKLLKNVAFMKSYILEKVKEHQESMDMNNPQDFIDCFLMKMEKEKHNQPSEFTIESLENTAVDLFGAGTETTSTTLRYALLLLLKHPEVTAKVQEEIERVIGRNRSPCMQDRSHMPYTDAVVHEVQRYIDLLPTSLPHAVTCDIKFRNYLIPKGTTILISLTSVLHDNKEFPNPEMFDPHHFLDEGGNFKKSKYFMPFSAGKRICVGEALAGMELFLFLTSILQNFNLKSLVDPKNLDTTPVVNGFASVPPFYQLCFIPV

Moraxella catarrhalis = assay: Antibacterial activity against Moraxella catarrhalis SR26840 clinical isolate assessed as growth inhibition by CLSI broth microdilution method; format: functional; in short: as §1
Cytochrome P450 3A4 = Cytochrome P450 3A4 (Homo sapiens, UniProt P08684); assay: Inhibition of human CYP3A4 assessed as terfenadine hydroxylation after 20 mins by LC/MS/MS analysis; format: ADME; in short: as §2
Sequence of Cytochrome P450 3A4 (P08684 whole entry): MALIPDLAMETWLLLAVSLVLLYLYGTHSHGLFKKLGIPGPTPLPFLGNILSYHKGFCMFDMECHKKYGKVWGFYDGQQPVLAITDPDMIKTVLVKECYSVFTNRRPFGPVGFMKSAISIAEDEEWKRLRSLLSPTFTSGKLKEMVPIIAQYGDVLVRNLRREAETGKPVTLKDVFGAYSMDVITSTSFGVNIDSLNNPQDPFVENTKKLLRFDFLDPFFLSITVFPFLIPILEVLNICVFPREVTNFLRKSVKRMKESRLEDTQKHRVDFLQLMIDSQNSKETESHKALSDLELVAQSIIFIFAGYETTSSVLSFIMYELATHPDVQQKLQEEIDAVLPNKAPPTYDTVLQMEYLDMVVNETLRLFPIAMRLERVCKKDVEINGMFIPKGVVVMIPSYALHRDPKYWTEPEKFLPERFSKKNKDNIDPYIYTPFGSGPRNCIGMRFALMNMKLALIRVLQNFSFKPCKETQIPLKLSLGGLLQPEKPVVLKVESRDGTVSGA

Streptococcus pneumoniae = assay: Antibacterial activity against Streptococcus pneumoniae SR26207 clinical isolate assessed as growth inhibition by CLSI broth microdilution method; format: functional; in short: as §1
Staphylococcus aureus [2] = assay: Antibacterial activity against linezolid-resistant Staphylococcus aureus NRS271 assessed as growth inhibition by CLSI broth microdilution method; format: functional
In short: (§3)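 MIC by CLSI broth microdilution in cation-adjusted Mueller-Hinton broth. Lowest concentration inhibiting growth taken as MIC.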

MAO-A = target: T3, MAO-A (Rattus norvegicus, UniProt P21396); assay: Inhibition of MAO-A in rat forebrain using [14C]5-HT as substrate at 30 uM incubated for 20 mins prior to substrate addition measured after 5 mins by liquid scintillation counting analysis relative to control; format: tissue-based; conditions: probe [14C]5-HT
T3 sequence (P21396 whole entry): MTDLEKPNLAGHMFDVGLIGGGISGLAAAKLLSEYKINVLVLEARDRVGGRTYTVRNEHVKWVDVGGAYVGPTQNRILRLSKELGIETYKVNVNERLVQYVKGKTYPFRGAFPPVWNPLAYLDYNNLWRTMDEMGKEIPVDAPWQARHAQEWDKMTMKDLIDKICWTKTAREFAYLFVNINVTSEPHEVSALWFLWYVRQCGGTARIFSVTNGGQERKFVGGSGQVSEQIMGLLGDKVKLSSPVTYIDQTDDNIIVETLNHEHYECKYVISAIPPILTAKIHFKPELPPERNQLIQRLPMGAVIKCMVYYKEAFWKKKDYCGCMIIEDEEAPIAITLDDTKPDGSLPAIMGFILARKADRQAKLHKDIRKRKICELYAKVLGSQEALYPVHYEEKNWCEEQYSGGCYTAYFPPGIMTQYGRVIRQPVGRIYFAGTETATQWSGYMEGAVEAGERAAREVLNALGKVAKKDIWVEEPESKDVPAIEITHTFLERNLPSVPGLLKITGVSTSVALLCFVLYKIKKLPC

Staphylococcus aureus [3] = assay: Antibacterial activity against methicillin-resistant Staphylococcus aureus SR3637 infected in JCL/ICR mouse systemic infection model assessed as mortality administered as po measured over 7 days; format: functional; conditions: 168 h
In short: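 Five-week-old male JCL/ICR mice (20–25 g), five per group. Infected intraperitoneally with 0.5 or 1.0 mL bacterial suspension (about 100× LD50). Oral dosing 1 h post-infection. Mortality followed 7 days; ED50 with 95% confidence limits by logit method.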

Staphylococcus aureus [4] = assay: Antibacterial activity against methicillin-resistant Staphylococcus aureus SR3637 infected in JCL/ICR mouse systemic infection model assessed as mortality administered as iv measured over 7 days; format: functional; conditions: 168 h
In short: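 Five-week-old male JCL/ICR mice (20–25 g), five per group. Infected intraperitoneally with 0.5 or 1.0 mL bacterial suspension (about 100× LD50). Intravenous dosing 1 h post-infection. Mortality followed 7 days; ED50 with 95% confidence limits by logit method.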

Enterococcus faecium = assay: Antibacterial activity against Enterococcus faecium SR7940 clinical isolate assessed as growth inhibition by CLSI broth microdilution method; format: functional; in short: as §1
Staphylococcus aureus [5] = assay: Antibacterial activity against Staphylococcus aureus Smith assessed as growth inhibition by CLSI broth microdilution method; format: functional; in short: as §1
Staphylococcus aureus [6] = assay: Antibacterial activity against methicillin-resistant Staphylococcus aureus SR3637 assessed as growth inhibition by CLSI broth microdilution method; format: functional; in short: as §3

SMILES | MIC (Staphylococcus aureus [1]) [µg/mL] | MIC (Haemophilus influenzae) [µg/mL] | inhibition at 10 min, 30 µM (MAO-B) [%] | IC50 (Cytochrome P450 2D6) [µM] | IC50 (Cytochrome P450 1A2) [µM] | MIC (Enterococcus faecalis) [µg/mL] | IC50 (Cytochrome P450 2C9) [µM] | MIC (Moraxella catarrhalis) [µg/mL] | IC50 (Cytochrome P450 3A4) [µM] | MIC (Streptococcus pneumoniae) [µg/mL] | MIC (Staphylococcus aureus [2]) [µg/mL] | inhibition at 5 min, 30 µM (MAO-A) [%] | ED50 (Staphylococcus aureus [3]) [mg/kg] | ED50 (Staphylococcus aureus [4]) [mg/kg] | MIC (Enterococcus faecium) [µg/mL] | MIC (Staphylococcus aureus [5]) [µg/mL] | MIC (Staphylococcus aureus [6]) [µg/mL]
CC(=O)NC[C@H]1CN(c2ccc(N3CCN(C(=O)CO)CC3)c(F)c2)C(=O)O1 [EPEREZOLID] | 1 (≈ 2.54 µM) | 4 (≈ 10.1 µM) | 20.2 | > 20 | > 20 | 1 (≈ 2.54 µM) | > 20 | 8 (≈ 20.3 µM) | > 20 | 0.125 (≈ 0.317 µM) | 32 (≈ 81.1 µM) | 53.6 | 4.76 | 1.85 | 2 (≈ 5.07 µM) | 1 (≈ 2.54 µM) | 1 (≈ 2.54 µM)
CC(=O)NC[C@H]1CN(c2ccc(N3CCOCC3)c(F)c2)C(=O)O1 [LINEZOLID] |  | 16 (≈ 47.4 µM) | 70.4 | > 20 | > 20 |  | > 20 | 8 (≈ 23.7 µM) | > 20 |  | 32 (≈ 94.9 µM) | 61.3 | 2.02 | 1.73 | 2 (≈ 5.93 µM) |  | 
